How the values were obtained:
Rattus norvegicus = assay: Antiinflammatory activity in Sprague-Dawley rat assessed as inhibition carrageenan-induced paw edema at 30 mg/kg, ip pretreated for 15 mins followed by carrageenan challenge measured at 2 hrs post carrageenan challenge; assay type: functional
How it was run: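 Male Sprague-Dawley rats received peptide IP (30, 10 or 3 mg/kg), or indomethacin IP at 5 mg/kg, 15 min before subplantar carrageenan. Paw volume was followed over time against a vehicle group.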

Plasma kallikrein [1] = target: Plasma kallikrein (Homo sapiens, UniProt P03952); assay: Inhibition of human plasma kallikrein using fluorogenic H-Pro-Phe-Arg-AMC peptide as substrate preincubated for 15 mins followed by substrate addition measured by fluorescence-based assay; settings: read-out: Ki(app)
Plasma kallikrein [2] = target: Plasma kallikrein (Rattus norvegicus, UniProt P14272); assay: Inhibition of recombinant Sprague-Dawley rat plasma kallikrein using fluorogenic H-Pro-Phe-Arg-AMC peptide as substrate preincubated for 15 mins followed by substrate addition measured by fluorescence-based assay; settings: read-out: Ki(app)
[3] = Drug level in New Zealand white rabbit contralateral eye vitreous humor at 2 mg/ml, administered via ivt injection by LC-MS/MS analysis; assay type: ADME, tissue-based, Oryctolagus cuniculus; settings: in vivo, topical_or_ocular

Sequence of Plasma kallikrein (Rattus norvegicus, UniProt P14272) (P14272 20-390 limits assumed): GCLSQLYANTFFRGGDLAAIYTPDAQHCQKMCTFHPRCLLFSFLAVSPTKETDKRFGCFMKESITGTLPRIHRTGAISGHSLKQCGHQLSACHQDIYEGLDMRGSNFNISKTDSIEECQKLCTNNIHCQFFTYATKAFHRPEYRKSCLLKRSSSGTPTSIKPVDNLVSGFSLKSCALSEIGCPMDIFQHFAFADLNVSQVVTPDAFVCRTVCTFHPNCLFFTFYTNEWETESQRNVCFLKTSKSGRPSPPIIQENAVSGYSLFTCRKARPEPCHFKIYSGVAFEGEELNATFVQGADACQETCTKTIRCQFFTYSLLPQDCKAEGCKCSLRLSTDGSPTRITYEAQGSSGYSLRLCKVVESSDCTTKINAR
Sequence of Plasma kallikrein (Rattus norvegicus, UniProt P14272) (P14272 391-638 limits assumed): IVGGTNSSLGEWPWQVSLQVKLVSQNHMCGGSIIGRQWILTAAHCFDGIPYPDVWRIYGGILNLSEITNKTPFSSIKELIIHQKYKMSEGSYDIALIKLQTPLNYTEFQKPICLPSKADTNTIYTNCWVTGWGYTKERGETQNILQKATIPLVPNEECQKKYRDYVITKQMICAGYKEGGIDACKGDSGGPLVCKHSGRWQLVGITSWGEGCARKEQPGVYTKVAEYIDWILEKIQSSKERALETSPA
Sequence of Plasma kallikrein (Homo sapiens, UniProt P03952) (P03952 20-390 limits assumed): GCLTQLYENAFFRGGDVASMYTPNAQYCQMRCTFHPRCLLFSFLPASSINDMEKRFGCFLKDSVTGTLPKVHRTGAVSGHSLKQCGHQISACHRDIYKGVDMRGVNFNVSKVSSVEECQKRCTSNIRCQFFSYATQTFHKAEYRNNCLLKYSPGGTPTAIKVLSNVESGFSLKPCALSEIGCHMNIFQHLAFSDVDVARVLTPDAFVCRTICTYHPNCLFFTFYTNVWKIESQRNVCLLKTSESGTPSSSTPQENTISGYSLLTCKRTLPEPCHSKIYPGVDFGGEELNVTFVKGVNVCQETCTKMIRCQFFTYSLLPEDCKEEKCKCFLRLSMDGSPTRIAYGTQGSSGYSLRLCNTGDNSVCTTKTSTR
Sequence of Plasma kallikrein (Homo sapiens, UniProt P03952) (P03952 391-638 limits assumed): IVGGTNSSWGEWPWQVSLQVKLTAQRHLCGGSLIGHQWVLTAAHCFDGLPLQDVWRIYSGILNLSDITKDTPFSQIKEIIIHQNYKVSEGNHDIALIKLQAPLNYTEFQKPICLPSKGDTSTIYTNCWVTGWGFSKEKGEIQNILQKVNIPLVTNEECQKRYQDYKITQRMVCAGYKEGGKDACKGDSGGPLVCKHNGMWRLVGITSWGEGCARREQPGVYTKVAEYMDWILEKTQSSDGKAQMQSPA

SMILES | inhibition in vivo at 30 mg/kg (Rattus norvegicus) | Ki (Plasma kallikrein [1]) | Ki (Plasma kallikrein [2]) | Drug uptake [3]
CC(=O)N[C@H]1CSCc2cc3cc(c2)CSC[C@H](C(=O)N[C@@H](C)C(=O)N(C)CC(=O)N(C)CC(=O)N(C)CC(=O)N[C@H](CCCNC(=N)N)C(=O)N[C@H](CCCNC(=N)N)C(=O)O)NC(=O)[C@H](CC(C)C)NC(=O)[C@@H]2CCCN2C(=O)[C@H](C)NC(=O)[C@H](CC(=O)O)NC(=O)[C@H](Cc2c[nH]c4ccccc24)NC(=O)[C@@H]2CCCN2C(=O)[C@H](CSC3)NC(=O)[C@H](Cc2c[nH]c3ccccc23)NC(=O)[C@@H]2CCCN2C(=O)[C@H](CC(N)=O)NC(=O)[C@H](Cc2c[nH]c3ccccc23)NC(=O)[C@H]([C@@H](C)O)NC(=O)[C@H](CC(N)=O)NC1=O | 59% |  |  | 
CC[C@H](C)[C@@H]1NC(=O)[C@H](CC(=O)O)NC(=O)[C@@H]2CCCN2C(=O)[C@H](Cc2ccc(O)cc2)NC(=O)[C@H](Cc2ccc(O)cc2)NC(=O)[C@H](C(C)C)NC(=O)[C@@H]2CSCc3cc(cc(c3)CSC[C@@H](C(=O)N[C@@H](C)C(=O)N(C)CC(=O)N(C)CC(=O)N(C)CC(=O)N[C@H](CCCNC(=N)N)C(=O)N[C@H](CCCNC(=N)N)C(=O)O)NC1=O)CSC[C@H](NC(C)=O)C(=O)N[C@@H](CO)C(=O)N[C@@H](Cc1ccccc1)C(=O)N1CCC1C(=O)N[C@@H](Cc1ccc(O)cc1)C(=O)N[C@@H](CCCCNC(=N)N)C(=O)N2 (some centres undefined) |  | 0.25 nM | 5.5 nM | 1 ng/mL

Reference: ChEMBL document CHEMBL4033799, “Stable and Long-Lasting, Novel Bicyclic Peptide Plasma Kallikrein Inhibitors for the Treatment of Diabetic Macular Edema” (J Med Chem, 2018)
